Calls of active or inactive are those of the source.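 How the source made its calls: active means average inhibition of labeled dioxin binding to the receptor of at least 10% at 10 µM; inactive means the rest.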
Test system: Aryl hydrocarbon receptor (Cavia porcellus)
Assay: AHR ligand binders displacing [3H]TCDD, late-stage follow-up, counter-screen for AHR activator project, cell lysate, guinea pig liver cytosol, radiometric (AID 602226)
Conditions: [3H]TCDD HAP binding; for inhibition: at 10 µM, stronger effect = higher value
Outline: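 Test system – guinea pig hepatic cytosol, AHR source · Quantity – cytosol at 2 mg protein per mL · Probe or stimulus – [3H]TCDD radioligand at 2 nM final · Incubation – 1 h binding incubation, room temperature · Signal – Hydroxyapatite capture, Tween-buffer washes, then scintillation counting · Measure – % reduction of specific radioligand binding · Repeats – three replicates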

[1] = measured here: IC50 range lower bound
[2] = measured here: IC50 range upper bound

inhibition	IC50 [1]	IC50 [2]	SMILES
39%	1000 nM	–	CCOC(=O)Cc1cc(-c2ccc(O)cc2)nc2ccc3ccccc3c12
9.5% (inactive)	–	–	Cc1csc(SCC(=O)Nc2ccc(Cl)cn2)n1
79%	100 nM	1000 nM	Cc1nc(N)nc(Nc2ccc(Cl)cc2)c1Br
32%	–	–	COc1ccccc1NC(=O)c1ccc(C(=O)Nc2ccccc2OC)nc1
99%	–	100 nM	Cc1ccc(-c2cc(-c3cccs3)[nH]n2)c(O)c1
65%	100 nM	1000 nM	COc1ccc(NC(=O)c2cccc3c(Br)cccc23)cc1
